Key:
[1] = Drug metabolism in B6C3F1 mouse liver microsomes after 30 mins by LC-ESI-MS analysis; format: ADME
Outline: (§1)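 2'-OH-TCC at 0.2, 0.5, 1, 2, 3, 5, 10 and 50 µM incubated with liver microsomes (alamethicin, MgCl2, saccharolactone, UDPGA; 37 °C), sampled at 5, 10, 15 and 30 min. Samples ≥5 µM diluted 1:9 in ACN; LC-ESI-MS. KM and vmax fitted from rate vs concentration; intrinsic clearance derived from these; mean and SD of three.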

[2] = Intrinsic clearance in cynomolgus monkey liver microsomes after 30 mins by LC-ESI-MS analysis; format: ADME, Macaca fascicularis; conditions: 0.5 h; outline: as §1
Liver = experiment: Intrinsic clearance in B6C3F1 mouse liver microsomes after 30 mins by LC-ESI-MS analysis; format: ADME; conditions: 0.5 h; outline: as §1
Liver microsome [3] = experiment: Drug metabolism in human liver microsomes assessed as N-glucuronide-triclocarban formation incubated for 5 mins prior to UDPGA addition measured after 5 to 30 mins by LC-UV analysis; format: ADME
Outline: (§2)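 Pooled human kidney or liver microsomes (liver: 25 mixed-gender donors), 5 µg protein, in 200 µL 100 mM potassium phosphate pH 7.4. Alamethicin pre-treated on ice 15 min. Final 10 µM TCC (2% DMSO), with 10 mM MgCl2 and 10 mM saccharolactone, preincubated 5 min at 37 °C. Started with UDPGA (20 mM stock). Sampled at 5, 10, 15 and 30 min into ACN containing 1 µM DCC internal standard.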

[4] = Drug metabolism in cynomolgus monkey liver microsomes assessed as N'-glucuronide-triclocarban formation incubated for 5 mins prior to UDPGA addition measured after 30 mins by LC-UV-ESI-MS/MS analysis; format: ADME, Macaca fascicularis; conditions: 0.5 h
Outline: (§3)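 TCC was incubated at 10 µM (2% DMSO) in 100 mM phosphate pH 7.4 with alamethicin-treated microsomes or Supersomes, 10 mM MgCl2 and 10 mM saccharolactone. After 5 min pre-incubation at 37 °C, UDPGA was added to start the reaction. Protein was raised up to 2 mg/mL. Samples were quenched in ACN with 1 µM DCC internal standard, centrifuged, and N-glucuronides detected by LC-ESI-MS/MS in SRM mode.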

[5] = Drug metabolism in human kidney microsomes assessed as N-glucuronide-triclocarban formation incubated for 5 mins prior to UDPGA addition measured after 5 to 30 mins by LC-UV analysis; format: ADME; outline: as §2
Liver microsome [6] = experiment: Drug metabolism in human liver microsomes assessed as N'-glucuronide-triclocarban formation incubated for 5 mins prior to UDPGA addition measured after 5 to 30 mins by LC-UV analysis; format: ADME; outline: as §2
[7] = Drug excretion in Swiss webster mouse urine assessed as N-glucuronide-triclocarban formation at 5 mg/kg, po by LC-MS analysis; format: ADME, organism-based; parameters: dose 5 mg/kg, route oral; conditions: in vivo
Outline: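 Mice were housed two per metabolic cage, with blank urine collected over the 24 h before dosing. TCC was given by oral gavage as a 1 mg/mL solution in 20/80 DMSO/PEG400 (v/v) at 5 mg/kg. Urine was collected at 0-24 h and 24-48 h and analysed by online LC-MS. Values are the mean of two independent experiments.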

[8] = Drug excretion in Sprague-Dawley rat urine assessed as N'-glucuronide-triclocarban formation at 1 mg/kg, po by LC-MS analysis; format: ADME, organism-based; parameters: dose 1 mg/kg, route oral; conditions: in vivo
[9] = Drug metabolism in human intestine microsomes assessed as N'-glucuronide-triclocarban formation incubated for 5 mins prior to UDPGA addition measured after 5 to 30 mins by LC-UV analysis; format: ADME
Outline: (§4)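 Microsomes or UGT Supersomes (5 µg protein) were held 15 min on ice with alamethicin in 100 mM potassium phosphate pH 7.4. TCC was added at 10 µM (2% DMSO) with 10 mM MgCl2 and 10 mM saccharolactone, pre-warmed 5 min at 37 °C, then started with UDPGA. Samples at 5, 10, 15 and 30 min were quenched in ACN. Product was read by LC-UV at 265 nm; rate came from regression over time, three incubations.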

[10] = target: T1, UDP-glucuronosyltransferase 1A10 (Homo sapiens, UniProt Q9HAW8); experiment: Drug metabolism assessed as human UGT1A10-mediated N'-glucuronide-triclocarban formation expressed in baculovirus infected insect sf9 cells incubated for 5 mins prior to UDPGA addition measured after 5 to 30 mins by LC-UV analysis; format: ADME; outline: as §4
T1 sequence (Q9HAW8 whole entry): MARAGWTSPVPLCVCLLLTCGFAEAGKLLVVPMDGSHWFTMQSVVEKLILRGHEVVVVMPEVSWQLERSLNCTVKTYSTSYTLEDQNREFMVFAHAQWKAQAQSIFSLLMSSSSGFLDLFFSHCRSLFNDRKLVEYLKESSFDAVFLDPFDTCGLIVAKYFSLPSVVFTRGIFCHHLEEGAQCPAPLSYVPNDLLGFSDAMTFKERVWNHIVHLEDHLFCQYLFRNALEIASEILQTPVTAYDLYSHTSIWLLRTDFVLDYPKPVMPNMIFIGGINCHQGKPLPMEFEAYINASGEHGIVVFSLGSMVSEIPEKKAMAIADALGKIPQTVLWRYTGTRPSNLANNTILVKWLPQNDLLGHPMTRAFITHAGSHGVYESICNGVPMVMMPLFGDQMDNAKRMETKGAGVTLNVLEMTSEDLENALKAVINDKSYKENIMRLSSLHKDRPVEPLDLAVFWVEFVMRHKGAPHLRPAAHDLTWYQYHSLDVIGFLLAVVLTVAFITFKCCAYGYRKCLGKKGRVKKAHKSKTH

[11] = target: T2, UDP-glucuronosyltransferase 2B7 (Homo sapiens, UniProt P16662); experiment: Drug metabolism assessed as human UGT2B7-mediated N'-glucuronide-triclocarban formation expressed in baculovirus infected insect sf9 cells incubated for 5 mins prior to UDPGA addition measured after 5 to 30 mins by LC-UV analysis; format: ADME; outline: as §4
T2 sequence (P16662 whole entry): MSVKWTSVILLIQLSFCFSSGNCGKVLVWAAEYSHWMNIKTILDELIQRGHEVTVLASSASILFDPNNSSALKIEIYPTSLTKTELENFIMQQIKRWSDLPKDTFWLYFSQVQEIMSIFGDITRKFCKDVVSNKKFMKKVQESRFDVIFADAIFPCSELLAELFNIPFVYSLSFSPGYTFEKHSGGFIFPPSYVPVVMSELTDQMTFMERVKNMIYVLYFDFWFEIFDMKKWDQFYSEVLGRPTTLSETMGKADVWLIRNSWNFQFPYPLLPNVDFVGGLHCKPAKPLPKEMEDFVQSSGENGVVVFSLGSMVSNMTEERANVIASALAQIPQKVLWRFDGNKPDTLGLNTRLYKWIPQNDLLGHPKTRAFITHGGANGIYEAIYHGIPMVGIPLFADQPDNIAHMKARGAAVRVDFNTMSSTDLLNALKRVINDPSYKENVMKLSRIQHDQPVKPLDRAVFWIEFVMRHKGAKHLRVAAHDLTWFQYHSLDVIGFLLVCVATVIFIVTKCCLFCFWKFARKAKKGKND

[12] = Drug metabolism in cynomolgus monkey liver microsomes assessed as N-glucuronide-triclocarban formation incubated for 5 mins prior to UDPGA addition measured after 30 mins by LC-UV-ESI-MS/MS analysis; format: ADME, Macaca fascicularis; conditions: 0.5 h; outline: as §3

SMILES	Km at 0.5 h ([1]; B6C3F1, mouse, liver microsomes) [µM]	Vmax ([1]; mouse, microsomes, 0.5 h) [nmol/min/mg]	CLH [2] [µL/min/mg]	CLH (Liver) [µL/min/mg]	Drug metabolism (Liver microsome [3])	Drug metabolism [4]	Drug metabolism [5]	Drug metabolism (Liver microsome [6])	Drug excretion [7]	Drug excretion [8]	Drug metabolism [9]	Drug metabolism [10]	Drug metabolism [11]	Drug metabolism [12]
O=C(Nc1ccc(Cl)c(Cl)c1)Nc1ccc(Cl)cc1O	2.46	1.45	19100	1450	–	–	–	–	–	–	–	–	–	–
O=C(Nc1ccc(Cl)cc1)Nc1ccc(Cl)c(Cl)c1 [TRICLOCARBAN]	–	–	–	–	metabolite_not_detected	metabolite_detected	metabolite_not_detected	metabolite_not_detected	metabolite_detected	metabolite_not_detected	metabolite_not_detected	metabolite_not_detected	metabolite_not_detected	metabolite_detected
